Source: ChEMBL document CHEMBL1121486, “Synthesis of nitrosourea derivatives of pyridine and piperidine as potential anticancer agents” (1980)

What was measured:
Conditions in all cases: route intraperitoneal
[1] = tested on: L1210; assay: The effect of compound on mouse leukemia L1210 tumor (Intraperitoneally implanted)after single dose injected intraperitoneally on day 1 […] at OD of 100 mg/kg; format: functional
[2] = tested on: L1210; assay: Compound tested for activity against mouse leukemia L1210 tumor (Intraperitoneally implanted) after single ip injection on day 1 at optimal dose of 100 mg/kg (Dose range 256-16); format: functional
Procedure, shortened: (§1)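 L1210 leukaemia implanted intraperitoneally in mice. Compound given over a dose range (mg/kg); optimum dose selected. Survivors for toxicity recorded day 5 post-injection. Measures: T – C body weight difference (g), % T/C, and cures, defined as 30-day survivors.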

[3] = tested on: L1210; assay: Compound tested for toxicity against mouse leukemia L1210 tumor (Intraperitoneally implanted) after single ip injection on day 1 at optimal dose (OD) of 100 mg/kg on the 5th day after the injection of the compound; (6/6); format: functional
[4] = tested on: L1210; assay: Effect of compound on mouse leukemia L1210 tumor (Intraperitoneally implanted) after single dose injected intraperitoneally on day 1 recorded as animal weight difference of the treated and the control (T-C) at OD of 100 mg/kg; format: functional; procedure, shortened: as §1
[5] = tested on: L1210; assay: Compound tested for toxicity against mouse leukemia L1210 tumor (Intraperitoneally implanted) after single ip injection on day 1 at optimal dose (OD) of 12.5 mg/kg on the 5th day after the injection of the compound; (5/5)
[6] = tested on: L1210; assay: Compound tested for activity against mouse leukemia L1210 tumor (Intraperitoneally implanted) after single ip injection on day 1 at optimal dose of 100 mg/kg (Dose range 400-12.5); format: functional; procedure, shortened: as §1

CCN1CCCC(NC(=O)N(CCCl)N=O)C1.O=C(O)/C=C\C(=O)O (configuration not stated)
T/C [1]: 235%
Optimal dose [2]: 128 mg/kg
Survival [3]: 6
T-C [4]: -5.9 g

O=C(O)/C=C\C(=O)O.O=NN(CCCl)C(=O)Nc1cccnc1
Survival [5]: 5
Optimal dose [6]: 12.5 mg/kg
T/C [1]: 126%
T-C [4]: -7 g

CCCCN1CCC(NC(=O)N(CCCl)N=O)CC1.O=C(O)/C=C\C(=O)O
T/C [1]: 197%
Optimal dose [2]: 64 mg/kg
Survival [3]: 6
T-C [4]: -3.9 g
